Data on five compounds can be found in PMC10061538 (ACS Omega, 2023).

Data set [1] addresses T1, CYP2A6 (Homo sapiens, UniProt P11509).
T1 sequence (P11509 1-494): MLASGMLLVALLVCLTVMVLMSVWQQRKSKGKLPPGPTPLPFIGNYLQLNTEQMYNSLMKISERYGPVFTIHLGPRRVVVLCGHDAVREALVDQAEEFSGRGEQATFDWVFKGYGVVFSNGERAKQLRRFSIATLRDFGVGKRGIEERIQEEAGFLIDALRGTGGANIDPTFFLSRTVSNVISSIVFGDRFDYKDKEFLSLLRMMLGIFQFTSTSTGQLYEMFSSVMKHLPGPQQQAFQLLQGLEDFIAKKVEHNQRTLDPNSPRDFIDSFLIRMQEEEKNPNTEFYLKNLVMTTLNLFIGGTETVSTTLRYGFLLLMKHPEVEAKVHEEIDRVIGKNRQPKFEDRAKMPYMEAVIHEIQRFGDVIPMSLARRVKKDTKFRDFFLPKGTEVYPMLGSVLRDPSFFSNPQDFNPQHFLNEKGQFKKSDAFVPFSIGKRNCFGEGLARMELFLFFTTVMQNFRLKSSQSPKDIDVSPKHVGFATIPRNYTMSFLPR
The settings on record: 50 μM tranylcypromine pretreatment 1 h, then 100 μM coumarin 1 h.

Data set [2] relates to CYP2A6-transduced BEAS-2B cells. In words: Cell viability by LDH release. The conditions noted are these: flavoring agent at 500 μM, 2 h total exposure, 50 μM coumarin, Figure S4. The data set is classed as cell-based. The method in brief:
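CYP2A6-transduced BEAS-2B cells were grown to confluence in KGM and switched to KBM. They were exposed to flavoring agent at 500 μM for 1 h, then coumarin was added to 50 μM, for 2 h total, in triplicate wells. Medium was incubated 30 min with tetrazolium substrate and read at 490 nm absorbance. Maximal LDH was set by lysis buffer.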

Data set [3] addresses T1, CYP2A6. Briefly: Cellular CYP2A6 inhibition screening. The data set is classed as cell-based. The conditions noted are these: for inhibition of cellular CYP2A6: flavoring agent at 500 μM.

Consider `Cl.N[C@@H]1C[C@H]1c1ccccc1` (relative stereo) [tranylcypromine, trans-2-Phenylcyclopropylamine hydrochloride], for which the “fluorescence (7-hydroxycoumarin formation) in CYP2A6-transduced cells” value at CYP2A6 [1] is listed as “strongly reduced”.

For orientation: IC50 means the concentration at which inhibition is half-maximal. The low end stands for greater potency in that assay, the high end for weaker potency in that assay. On to `O=Cc1ccccc1` [benzaldehyde], for which the “mean percent of maximal LDH” value in data set [2] is listed as 8.9%. Also, the IC50 on CYP2A6 [3] worked out at 7.6 µM.

On to `O=C/C=C/c1ccccc1` [cinnamaldehyde, trans-cinnamaldehyde], for which, in data set [2], the “mean percent of maximal LDH” value is listed as 6.6%. It took 7.4 µM to reach half-maximal inhibition against CYP2A6 [3] (IC50).

Regarding `CC(=O)OCCC(C)C` [isoamyl acetate], on CYP2A6 [3], the IC50 was above 500 µM and the “inhibition of cellular CYP2A6” value is “negligible inhibition”.

As to `COc1cc(C=O)ccc1O` [vanillin], on CYP2A6 [3], the IC50 came to 200 µM and the “inhibition of cellular CYP2A6” value is “near-maximal inhibition”.
